Source: ChEMBL document CHEMBL1122442, “Antifertility agents. 38. Effect of the side chain and its position on the activity of 3,4-diarylchromans” (1983)
Activity calls are given as the source filed them. The rule behind the calls is not given here.

What was measured:
[1] = organism: Rattus norvegicus; test: Effective dose for antiimplantation activity in male albino rats; format: functional; details: in the assay text read “female” for “male”
Summary of the method: (§1)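 Colony-bred adult female albino rats (150-170 g) mated with fertile coeval males; suspension in gum acacia given orally on days 1-7 postcoitum; positive only when implants were wholly absent from both uterine horns.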

[2] = target: T1, Estrogen receptor (Rattus norvegicus) (UniProt P06211+Q62986); test: Effect on uterine weight gain in immature rats by subcutaneous dose; N-Nil; format: functional
Summary of the method: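 Immature rats (25-30 g); dosed subcutaneously once daily for 3 days in 0.2 mL saline/propylene glycol (1:1, v/v); estrogenicity read as uterine weight gain.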

[3] = target: T1, Estrogen receptor (Rattus norvegicus)
[4] = system: Rattus norvegicus; test: Effective dose for anti-implantation activity in female albino rats at 10 mg/kg; IN-Inactive
[5] = organism: Rattus norvegicus; test: Effective dose for anti-implantation activity in male albino rats; Nil; format: functional, organism-based; details: in the assay text read “female” for “male”; summary of the method: as §1
[6] = system: Rattus norvegicus; test: Effective dose for antiimplantation activity in male albino rats at 2 mg/Kg;IN-Inactive; format: functional, organism-based; details: in the assay text read “female” for “male”; summary of the method: as §1
[7] = target: T1, Estrogen receptor (Rattus norvegicus); test: Relative binding affinity for uterine cytosol 17-beta-estradiol receptor from immature rats; N-Nil; format: protein assay
Summary of the method: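 Competitive binding against 17β-estradiol for uterine cytosol receptor from immature Charles Foster rats aged 21-25 days; dextran-coated charcoal removes unbound steroid; expressed as relative binding affinity.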

[8] = system: Rattus norvegicus; test: Effective dose for anti-implantation activity in female albino rats at 10 mg/kg; A-Active

| Compound | ED100 [1] [mg/kg/day] | ED100 [6] | further results |
| --- | --- | --- | --- |
| COc1ccc2c(c1)OC(C)(C)C(c1ccccc1)=C2c1ccc(OCCN2CCCC2)cc1 | 5 | – | – |
| COc1ccc2c(c1)OC(C)(C)C(c1ccccc1)C2c1ccc(OCCN2CCCC2)cc1 (stereo in doubt; 2) | – | – | Estrogenic effect [2]: inactive |
| COc1ccc2c(c1)OC(C)(C)C(c1ccccc1)=C2c1cccc(OCCN2CCCC2)c1.Cl | 1 | – | – |
| COc1ccc2c(c1)OC(C)(C)C(c1ccccc1)C2c1ccc(OCCN2CCCC2)cc1 (stereo in doubt; 1) | – | – | Estrogenic effect [3]: 0.56 |
| COc1ccc2c(c1)OC(C)(C)C(c1ccc(O)cc1)C2c1ccccc1 (stereo in doubt; 31) | – | – | ED100 [4]: inactive |
| COc1ccc2c(c1)OC(C)(C)C(c1ccccc1)C2c1ccc(O)cc1 (centres undefined) | – | – | ED100 [5]: inactive; Estrogenic effect [3]: 0.2 |
| CCN(CC)CCOc1ccc(C2c3ccc(OC)cc3OC(C)(C)C2c2ccccc2)cc1.Cl (centres undefined) | 0.3 | – | – |
| COc1ccc2c(c1)OC(C)(C)C(c1ccccc1)C2c1cccc(OCCN2CCCC2)c1 (stereo in doubt; 11) | – | inactive | – |
| COc1ccc2c(c1)OC(C)(C)C(c1ccccc1)C2c1ccc(OCCN2CCCC2)cc1 (stereo in doubt; 1) [ORMELOXIFENE] | 0.25 | – | – |
| COc1ccc2c(c1)OC(C)(C)C(c1ccc(O)cc1)C2c1ccccc1 (stereo in doubt; 33) | 1 | – | – |
| COc1ccc2c(c1)OC(C)(C)C(c1ccccc1)C2c1ccc(OCCCN2CCCC2)cc1.Cl (centres undefined) | 0.3 | – | – |
| COc1ccc2c(c1)OC(C)(C)C(c1ccccc1)C2c1ccc(OCCN2CCCC2)cc1 (stereo in doubt; 2) [ORMELOXIFENE] | 50 | – | – |
| COc1ccc2c(c1)OC(C)(C)C(c1ccc(OCCN3CCCC3)cc1)=C2c1ccccc1 | – | inactive | relative binding affinity (RBA) [7]: inactive |
| COc1ccc2c(c1)OC(C)(C)C(c1ccccc1)C2c1ccccc1OCCN1CCCC1 (centres undefined) | – | inactive | relative binding affinity (RBA) [7]: inactive |
| COc1ccc2c(c1)OC(C)(C)C(c1ccccc1)C2c1ccc(OCCN(C)C)cc1.Cl (centres undefined) | 2 | – | – |
| COc1ccc2c(c1)OC(C)(C)C(c1ccccc1)=C2c1ccccc1OCCN1CCCC1 | – | – | ED100 [4]: inactive; relative binding affinity (RBA) [7]: inactive |
| COc1ccc2c(c1)OC(C)(C)C(c1ccc(O)cc1)=C2c1ccccc1 | – | inactive | ED100 [8]: Active |
| COc1ccc2c(c1)OC(C)(C)C(c1ccccc1)C2c1cccc(OCCN2CCCC2)c1 (stereo in doubt; 22) | – | inactive | – |
| COc1ccc2c(c1)OC(C)(C)C(c1ccc(OCCN3CCCC3)cc1)C2c1ccccc1 (centres undefined) | 2 | inactive | relative binding affinity (RBA) [7]: inactive; Estrogenic effect [3]: 2.2 |
| CC1(C)Oc2cc(O)ccc2C(c2ccc(OCCN3CCCC3)cc2)C1c1ccccc1 (centres undefined) | 0.25 | – | Estrogenic effect [3]: 11.8 |
